Source: ChEMBL document CHEMBL4613220, “Identification of small molecule inhibitors of human COQ7” (Bioorg Med Chem, 2020)
Values joined by “and” are separate entries in the source; they are usually repeats but may differ in a detail not shown here. Equal entries are not always repeated. Active and inactive are the calls of the source. No cut-off for these calls is given here.

Tests used:
[1] = biological target: T1, 5-demethoxyubiquinone hydroxylase, mitochondrial (Homo sapiens) (UniProt Q99807); assay: Inhibition of COQ7 in human HeLa cells assessed as DMQ10 accumulation at 5 uM after 2 days by HPLC analysis; format: cell-based
T1 sequence (whole entry): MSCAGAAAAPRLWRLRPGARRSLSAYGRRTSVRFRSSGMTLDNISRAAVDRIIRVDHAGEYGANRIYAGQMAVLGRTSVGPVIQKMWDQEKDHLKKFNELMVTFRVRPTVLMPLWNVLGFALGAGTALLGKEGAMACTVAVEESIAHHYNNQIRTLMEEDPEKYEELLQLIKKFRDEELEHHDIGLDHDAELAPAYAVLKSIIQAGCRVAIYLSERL
Outline: (§1)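 HeLa cells cultured overnight, then exposed 48 hr to compound (single 30 µM screen, 10 µM, or graded doses); 0.5-1.0% DMSO controls. Quinones extracted with ethanol/n-hexane after K3Fe(CN)6 oxidation and UQ9 internal standard, then resolved by C18 HPLC with UV at 275 nm. DMQ10 and UQ10 reported as ng/well and DMQ10 as % of total quinone; mean of duplicates.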

[2] = biological target: T1, 5-demethoxyubiquinone hydroxylase, mitochondrial (Homo sapiens); assay: Inhibition of COQ7 in human HeLa cells assessed as DMQ10 accumulation at 20 uM after 2 days by HPLC analysis; format: cell-based; outline: as §1
[3] = biological target: T1, 5-demethoxyubiquinone hydroxylase, mitochondrial (Homo sapiens); assay: Inhibition of COQ7 in human BxPC3 cells assessed as DMQ10 accumulation at 10 uM after 1 day by HPLC analysis relative to control; format: cell-based; parameters: scale not given: the % may be the effect or the level left; conditions: BXPC-3
Outline: (§2)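 Cells (2 or 4 x 10^5/well) cultured overnight, then exposed 24 hr to compound at 10 µM; DMSO controls. Cells suspended in PBS with 5% K3Fe(CN)6, 0.12 µg UQ9 added as internal standard, quinones extracted in ethanol/n-hexane (2:5). Reverse-phase C18 HPLC, isocratic diisopropyl ether/methanol (1:9), 30 °C, UV 275 nm; DMQ10 at 10.2 min. DMQ10 reported as ng/well and % of total quinone; duplicate wells.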

[4] = biological target: T1, 5-demethoxyubiquinone hydroxylase, mitochondrial (Homo sapiens); assay: Inhibition of COQ7 in human PANC1 cells assessed as DMQ10 accumulation at 10 uM after 1 day by HPLC analysis relative to control; format: cell-based; parameters: scale not given: the % may be the effect or the level left; conditions: PANC-1; outline: as §2
[5] = biological target: T1, 5-demethoxyubiquinone hydroxylase, mitochondrial (Homo sapiens); assay: Inhibition of COQ7 in human PC3 cells assessed as DMQ10 accumulation at 10 uM after 1 day by HPLC analysis relative to control; format: cell-based; parameters: scale not given: the % may be the effect or the level left; conditions: PC-3; outline: as §2
[6] = biological target: T1, 5-demethoxyubiquinone hydroxylase, mitochondrial (Homo sapiens); assay: Inhibition of COQ7 in human HeLa cells assessed as DMQ10 accumulation at 10 uM after 1 day by HPLC analysis relative to control; format: cell-based; parameters: scale not given: the % may be the effect or the level left; outline: as §2
[7] = biological target: T1, 5-demethoxyubiquinone hydroxylase, mitochondrial (Homo sapiens); assay: Inhibition of COQ7 in human C3A cells assessed as DMQ10 accumulation at 10 uM after 1 day by HPLC analysis relative to control; format: cell-based; parameters: scale not given: the % may be the effect or the level left; outline: as §2
[8] = biological target: T1, 5-demethoxyubiquinone hydroxylase, mitochondrial (Homo sapiens); assay: Inhibition of COQ7 in human HeLa cells assessed as DMQ10 level per well at 10 uM after 2 days by HPLC analysis; format: cell-based; outline: as §1
[9] = biological target: T1, 5-demethoxyubiquinone hydroxylase, mitochondrial (Homo sapiens); assay: Inhibition of COQ7 in human HeLa cells assessed as UQ10 level per well at 10 uM after 2 days by HPLC analysis; format: cell-based; outline: as §1
[10] = biological target: T1, 5-demethoxyubiquinone hydroxylase, mitochondrial (Homo sapiens); assay: Inhibition of COQ7 in human HeLa cells assessed as DMQ10 level per well at 10 uM after 2 days by HPLC analysis relative to control; format: cell-based; parameters: scale not given: the % may be the effect or the level left; outline: as §1
[11] = (§3) Cytotoxicity against human WI38 cells assessed as growth inhibition after 4 days by cell-titer-Glo assay; format: cell-based, WI-38; conditions: WI-38 cells
Outline: (§4)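 WI-38 normal fibroblasts grown in DMEM + 10% FBS at 37 °C, 5% CO2. Pre-cultured 24 hr, then exposed to compound at 0-30 µM for 4 days. Viability read by CellTiter-Glo 2.0; GI50 by linear interpolation of concentration-response curves, mean of triplicates.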

[12] = tested on: WI-38; assay: as §3; format: cell-based; conditions: wi-38, 96 h, 96 h; outline: as §4
[13] = tested on: PANC-1; assay: Growth inhibition of human PANC1 cells after 3 days by cell-titer-Glo assay; format: functional; conditions: PANC-1, 72 h
Outline: (§5)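 Cells pre-cultured 24 hr, then exposed to a range of compound concentrations for a further 3 days. Viable cells counted by CellTiter-Glo 2.0 luminescence; GI50 obtained by linear interpolation of concentration-response curves, mean of triplicates. Medium: DMEM + 10% FBS for HeLa and PANC-1, EMEM for C3A, F-12K for PC-3; 37 °C, 5% CO2.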

[14] = tested on: C3A; assay: Growth inhibition of human C3A cells assessed as growth inhibition after 3 days by cell-titer-Glo assay; format: functional; conditions: 72 h; outline: as §5
[15] = tested on: HeLa; assay: Growth inhibition of human HeLa cells assessed as growth inhibition after 3 days by cell-titer-Glo assay; format: functional; conditions: 72 h; outline: as §5
[16] = tested on: PC-3; assay: Cytotoxicity against human PC3 cells assessed as growth inhibition after 3 days by cell-titer-Glo assay; format: functional; conditions: PC-3, 72 h; outline: as §5
[17] = tested on: C3A; assay: Growth inhibition of human C3A cells after 3 days in presence of 10 mM 2-DG by cell-titer-Glo assay; format: functional; conditions: 72 h
Outline: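 C3A cells in EMEM + 10% FBS with 10 mM 2-deoxyglucose in the medium to block glycolysis. Pre-cultured 24 hr, then exposed to graded compound concentrations for 3 further days. Viable cells quantified by CellTiter-Glo 2.0; GI50 by linear interpolation, mean of triplicates.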

[18] = biological target: T1, 5-demethoxyubiquinone hydroxylase, mitochondrial (Homo sapiens); assay: Inhibition of COQ7 in human PANC1 cells assessed as DMQ10 accumulation at 10 uM after 24 hrs by HPLC analysis relative to control; format: cell-based; parameters: scale not given: the % may be the effect or the level left; conditions: PANC-1; outline: as §2
[19] = biological target: T1, 5-demethoxyubiquinone hydroxylase, mitochondrial (Homo sapiens); assay: Inhibition of COQ7 in human PC3 cells assessed as DMQ10 accumulation at 10 uM after 24 hrs by HPLC analysis relative to control; format: cell-based; parameters: scale not given: the % may be the effect or the level left; conditions: PC-3; outline: as §2
[20] = biological target: T1, 5-demethoxyubiquinone hydroxylase, mitochondrial (Homo sapiens); assay: Inhibition of COQ7 in human C3A cells assessed as DMQ10 level per well at 10 uM after 1 day by HPLC analysis (reference value: 7.4 ng); format: cell-based; outline: as §2
[21] = biological target: T1, 5-demethoxyubiquinone hydroxylase, mitochondrial (Homo sapiens); assay: Inhibition of COQ7 in human HeLa cells assessed as DMQ10 level per well at 10 uM after 1 day by HPLC analysis (reference value: 6.8 ng); format: cell-based; outline: as §2
[22] = tested on: C3A; assay: Antiproliferative activity against human C3A cells at 10 uM assessed as increase in cell death incubated for 24 hrs and measured after 3 days
[23] = biological target: T1, 5-demethoxyubiquinone hydroxylase, mitochondrial (Homo sapiens); assay: Inhibition of COQ7 in human HeLa cells assessed as DMQ10 accumulation at 30 uM after 2 days by HPLC analysis relative to control; format: cell-based; parameters: scale not given: the % may be the effect or the level left; outline: as §1
[24] = biological target: T1, 5-demethoxyubiquinone hydroxylase, mitochondrial (Homo sapiens); assay: Inhibition of COQ7 in human HeLa cells assessed as DMQ10 accumulation at 10 uM after 2 days by HPLC analysis relative to control; format: cell-based; parameters: scale not given: the % may be the effect or the level left; outline: as §1

Row | Activity [8] | Activity [9] | Activity [10] | Compound | GI50 at 96 h [11] | other results
1 | – | – | – | Oc1c(I)cc(Cl)c2cccnc12 | – | Activity [1]: Active; Activity [2]: inactive; Activity [3]: < 5%; Activity [4]: < 5%; Activity [5]: < 5%; Activity [6]: > 20%; Activity [7]: > 20%
2 | 13.2 ng | 12.2 ng | 52% | Oc1cc(-c2ccccc2)nn1-c1ccc(Cl)cn1 | 19 µM | GI50 [12]: 19 µM; GI50 [13]: > 12 µM; GI50 [14]: 9 µM; GI50 [15]: > 12 µM; GI50 [16]: > 12 µM; GI50 [17]: 6.1 µM; Activity [18]: 11.4%; Activity [19]: 27.6%; Activity [20]: 7.8 ng; Activity [21]: 7.9 ng; Activity [22]: inactive
3 | 2.2 ng | 17.8 ng | 11% | CS(=O)(=O)c1ccc(-n2nc(-c3ccccc3)cc2O)nc1 | > 30 µM | –
4 | 0 ng | 35.7 ng | 0% | Clc1cc(-c2ccccc2)nn1-c1ccccn1 | > 30 µM | –
5 | 0 ng | 20.7 ng | 0% | Oc1cc(-c2ccccc2)nn1-c1ncccc1Cl | > 30 µM | –
6 | 1.8 ng | 14.8 ng | 10.8% | Oc1cc(-c2ccccc2)nn1-c1ccc(F)cn1 | 28.9 µM | –
7 | 9.2 ng | 9.4 ng | 49.5% | Oc1cc(-c2ccccc2)nn1-c1ccc(C(F)(F)F)cn1 | 9.4 µM | –
8 | 5.5 ng | 5.9 ng | 20.7% | Oc1cc(C2CCCCC2)nn1-c1ccccn1 | 9.1 µM | –
9 | 2.6 ng | 23.4 ng | 10% | Nc1ccc(-n2nc(-c3ccccc3)cc2O)nc1 | > 30 µM | –
10 | 0 ng | 22.7 ng | 0% | Oc1cc(-c2ccccc2)nn1-c1cc(Cl)ccn1 | > 30 µM | –
11 | 0 ng | 33.7 ng | 0% | Oc1cc(-c2ccccc2)nn1-c1ccncc1 | > 30 µM | –
12 | 5.8 ng | 12.1 ng | 32.4% | Oc1cc(C2CCCC2)nn1-c1ccccn1 | 12.7 µM | –
13 | 7.3 ng | 15.4 ng | 32.2% | Cc1ccc(-n2nc(-c3ccccc3)cc2O)nc1 | – | GI50 [12]: 26.3 µM and > 12 µM; GI50 [13]: > 12 µM; GI50 [14]: 18.5 µM; GI50 [15]: > 12 µM; GI50 [16]: > 12 µM; GI50 [17]: 20.2 µM; Activity [18]: 8.7%; Activity [19]: 14%; Activity [22]: inactive
14 | 0 ng | 24.4 ng | 0% | Oc1cc(C2CCC2)nn1-c1ccccn1 | 25 µM | –
15 | 0 ng | 6.7 ng | 0% | COc1ccc(-n2nc(-c3ccccc3)cc2O)nc1 | 25.4 µM | –
16 | 1.3 ng | 17.1 ng | 7.1% | Oc1cc(-c2ccccc2)nn1-c1ccccn1 | 20.8 µM | Activity [23]: > 30%; Activity [24]: 19.3%
17 | 6.6 ng | 8.8 ng | 42.9% | Oc1cc(CC2CCCCC2)nn1-c1ccccn1 | 17.5 µM | –
18 | 0 ng | 28.5 ng | 0% | Oc1cc(-c2ccccc2)nn1-c1ccccc1 | > 30 µM | –
19 | 9.3 ng | 8.8 ng | 51.4% | Oc1cc(CCc2ccccc2)nn1-c1ccccn1 | 9.6 µM | –
20 | 0 ng | 23.7 ng | 0% | Oc1cc(-c2ccccc2)nn1-c1cccnc1 | > 30 µM | –
